Test [1] addresses Induced myeloid leukemia cell differentiation protein Mcl-1 (Homo sapiens, UniProt Q07820). Kind of test: Competitive binding affinity to Mcl-1 (unknown origin) using 5-FAM-Bid-BH3 peptide preincubated for 30 mins before 5-FAM-Bid-BH3 peptide addition and measured 20 mins after 5-FAM-Bid-BH3 peptide addition by fluorescence polarization assay. In short, it runs like this:
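Mcl-1 preincubated 30 min at room temperature with compound in PBS (pH 7.3; 140 mM NaCl, 2.7 mM KCl, 1.8 mM KH₂PO₄). IC50 fitted, Ki calculated; three separate experiments.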

The subject of a further test is K562. Kind of test: Antiproliferative activity against human K562 cells after 48 hrs by MTT assay. The class given is functional, cell-based. The following applies: K562, 48 h. In short, it runs like this:
(§1)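 Cells grown in RPMI1640 with 10% fetal bovine serum at 37 °C, 5% CO₂. Log-phase cells seeded at 5000 per well and incubated 12 h, then exposed to a range of compound concentrations for 48 h. MTT (5 mg/mL) added for 4 h, medium removed, formazan dissolved in DMSO, absorbance read. IC50 reported.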
Background: Formazan colour is commonly taken as a measure of viable cells.

Test [2] in a line: Antiproliferative activity against human PC3 cells after 48 hrs by MTT assay. The class given is functional, cell-based. The following applies: PC-3, 48 h. In short, it runs like this: as §1
For test [3], the target named is Apoptosis regulator Bcl-2 (Homo sapiens, UniProt P10415). Kind of test: Competitive binding affinity to Bcl-2 (unknown origin) using 5-FAM-Bid-BH3 peptide preincubated for 30 mins before 5-FAM-Bid-BH3 peptide addition and measured 20 mins after 5-FAM-Bid-BH3 peptide addition by fluorescence polarization assay. In a few lines: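 Same FP competition with FAM-Bid-BH3 peptide at 10 nM final in PBS pH 7.3. Protein and compound preincubated 30 min at room temperature. IC50 fitted, then converted to Ki.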
Background: Polarisation of emitted light reports the rotation of a fluorescent probe.

A further test deals with Bcl-2-like protein 1 (Homo sapiens, UniProt Q07817). Briefly: Competitive binding affinity to Bcl-XL (unknown origin) using 5-FAM-Bid-BH3 peptide preincubated for 30 mins before 5-FAM-Bid-BH3 peptide addition and measured 20 mins after 5-FAM-Bid-BH3 peptide addition by fluorescence polarization assayy. In short, it runs like this: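 Same FP competition with FAM-Bid-BH3 peptide at 10 nM final in PBS pH 7.3. Protein and compound preincubated 30 min at room temperature. Final Bcl-2 376 nM, final Bcl-XL 170 nM. Polarization read at ex 485/em 535 nm in triplicate. IC50 fitted, then converted to Ki.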

For a further test, the system named is MDA-MB-231. Briefly: Antiproliferative activity against human MDA-MB-231 cells after 48 hrs by MTT assay. The class given is functional, cell-based. Conditions: MDA-MB-231, 48 h. In short, it runs like this: as §1

The structures appear in SMILES notation.

Among the data in ChEMBL document CHEMBL3734725, “Design, synthesis and preliminary biological studies of pyrrolidine derivatives as Mcl-1 inhibitors” (Bioorg Med Chem, 2015) are Ki and IC50 values, retold here.

What is called Ki is the dissociation constant of the complex between target and ligand, obtained from inhibition or displacement. Low values mean higher affinity, high ones lower affinity. As usually defined, the IC50 is the concentration at which inhibition is half-maximal.

Bcl-2-like protein 1, sequence (Q07817 whole entry): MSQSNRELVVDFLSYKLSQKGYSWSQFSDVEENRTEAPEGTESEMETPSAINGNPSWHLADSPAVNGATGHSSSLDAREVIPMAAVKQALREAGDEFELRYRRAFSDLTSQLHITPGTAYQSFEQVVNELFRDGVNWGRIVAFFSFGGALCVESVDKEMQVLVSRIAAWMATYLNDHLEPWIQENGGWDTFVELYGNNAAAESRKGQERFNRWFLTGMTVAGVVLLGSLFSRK
Induced myeloid leukemia cell differentiation protein Mcl-1, sequence (Q07820 whole entry): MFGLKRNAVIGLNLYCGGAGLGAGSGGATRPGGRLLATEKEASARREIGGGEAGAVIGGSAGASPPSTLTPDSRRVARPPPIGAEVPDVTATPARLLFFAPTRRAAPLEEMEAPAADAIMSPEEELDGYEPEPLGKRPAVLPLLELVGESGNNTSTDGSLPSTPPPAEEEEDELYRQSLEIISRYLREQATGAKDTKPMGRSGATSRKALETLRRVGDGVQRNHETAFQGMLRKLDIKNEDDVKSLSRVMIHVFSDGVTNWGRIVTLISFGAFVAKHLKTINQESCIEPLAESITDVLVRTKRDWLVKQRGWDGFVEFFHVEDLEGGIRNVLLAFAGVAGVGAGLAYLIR
Apoptosis regulator Bcl-2, sequence (P10415 whole entry): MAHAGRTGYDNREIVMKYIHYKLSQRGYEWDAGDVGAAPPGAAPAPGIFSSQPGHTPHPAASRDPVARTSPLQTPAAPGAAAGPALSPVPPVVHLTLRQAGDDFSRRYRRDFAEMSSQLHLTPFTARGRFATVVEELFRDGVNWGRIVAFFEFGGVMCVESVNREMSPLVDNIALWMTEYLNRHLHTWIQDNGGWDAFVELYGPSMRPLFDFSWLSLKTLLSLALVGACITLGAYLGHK

In the case of `CC(C)[C@H](NC(=O)[C@@H]1C[C@H](Oc2ccc(Br)cc2)CN1C(=O)OC(C)(C)C)C(=O)O`, in test [1], the Ki was more than 10 µM.
Same read-out and setting: to `CC(C)C[C@H](NC(=O)[C@@H]1C[C@H](Oc2ccc(Br)cc2)CN1C(=O)OC(C)(C)C)C(=O)O` belongs more than 10 µM.
For the compound `CC(C)(C)OC(=O)N1C[C@@H](Oc2ccc(-c3ccc(Cl)cc3)cc2)C[C@H]1C(=O)N[C@@H](Cc1ccc(Br)cc1)C(=O)NS(=O)(=O)c1ccc(Cl)c([N+](=O)[O-])c1`, the values for the IC50 (in the test with K562; in test [2]; in the test on MDA-MB-231) were 21.9 µM, 11.2 µM and 15.8 µM, respectively. Moreover, the Ki was 0.83 µM in test [3] and 2.1 µM at Bcl-2-like protein 1.
As to `CC(C)C[C@H](NC(=O)[C@@H]1C[C@H](Oc2ccc(-c3ccccc3)cc2)CN1C(=O)OC(C)(C)C)C(=O)O`, in test [1], the Ki is more than 10 µM.
Compound `CC(C)(C)OC(=O)N1C[C@@H](Oc2ccc(-c3ccccc3)cc2)C[C@H]1C(=O)N[C@@H](Cc1c[nH]c2ccccc12)C(=O)NS(=O)(=O)c1ccccc1` came in with a Ki in test [1] of 3.2 µM.
For the compound `CC(C)(C)OC(=O)N1C[C@@H](Oc2ccc(-c3ccccc3)cc2)C[C@H]1C(=O)NCC(=O)O`, the Ki in test [1] is more than 10 µM.
On the same count and under the same terms, the value for `CC(C)(C)OC(=O)N1C[C@@H](Oc2ccc(-c3ccccc3)cc2)C[C@H]1C(=O)N[C@H](C(=O)O)c1ccccc1` was more than 10 µM; that for `CC(C)(C)OC(=O)N1C[C@@H](Oc2ccc(-c3ccccc3)cc2)C[C@H]1C(=O)N[C@@H](Cc1ccccc1)C(=O)O` was 8.4 µM.
Same read-out and setting: to `Cc1ccc(S(=O)(=O)NC(=O)[C@H](Cc2ccc(Br)cc2)NC(=O)[C@@H]2C[C@H](Oc3ccc(-c4ccccc4)cc3)CN2C(=O)OC(C)(C)C)cc1` belongs 0.99 µM.
Same read-out and setting: to `CC(C)(C)OC(=O)N1C[C@@H](Oc2ccc(Br)cc2)C[C@H]1C(=O)N[C@@H](Cc1ccccc1)C(=O)O` belongs more than 10 µM.
Regarding `Cc1ccc(S(=O)(=O)NC(=O)[C@H](Cc2ccccc2)NC(=O)[C@@H]2C[C@H](Oc3ccc(-c4ccccc4)cc3)CN2C(=O)OC(C)(C)C)cc1`, the affinity in test [1] corresponds to a Ki of 3.3 µM.
On to `Cc1cc2c(C(C)C)c(O)c(O)c(C=O)c2c(O)c1-c1c(C)cc2c(C(C)C)c(O)c(O)c(C=O)c2c1O` [GOSSYPOL], for which the results for the IC50 (with K562; in test [2]; with MDA-MB-231) were 5.91 µM, 5.78 µM and 9.42 µM, respectively. Also, the Ki in test [1] amounted to 0.39 µM; on Bcl-2-like protein 1, 0.77 µM.
`CC(C)(C)OC(=O)N1C[C@@H](Oc2ccc(-c3ccccc3)cc2)C[C@H]1C(=O)N[C@@H](Cc1ccc(Br)cc1)C(=O)NS(=O)(=O)c1ccccc1` registered a Ki in test [1] of 1.2 µM.
As for `CC(C)(C)OC(=O)N1C[C@@H](Oc2ccc(-c3ccccc3)cc2)C[C@H]1C(=O)N[C@@H](Cc1ccc(Br)cc1)C(=O)NS(=O)(=O)c1ccc(Cl)c([N+](=O)[O-])c1`, the IC50 was 23 µM in the test with K562, 10.7 µM in test [2] and 13.6 µM with MDA-MB-231. For the same compound, the Ki was found to be 0.93 µM in test [3] and 2.2 µM on Bcl-2-like protein 1.
In the case of `CC(C)(C)OC(=O)N1C[C@@H](Oc2ccc(Br)cc2)C[C@H]1C(=O)N[C@H](C(=O)O)c1ccccc1`, the Ki in test [1] is more than 10 µM.
The same measure, in the same setting: the value for `CC(C)[C@H](NC(=O)[C@@H]1C[C@H](Oc2ccc(-c3ccccc3)cc2)CN1C(=O)OC(C)(C)C)C(=O)O` was more than 10 µM; that for `Cc1ccc(-c2ccc(O[C@H]3C[C@@H](C(=O)N[C@@H](Cc4ccccc4)C(=O)NS(=O)(=O)c4ccccc4)N(C(=O)OC(C)(C)C)C3)cc2)cc1` was 1.6 µM.
Consider `Cc1ccc(-c2ccc(O[C@H]3C[C@@H](C(=O)N[C@@H](Cc4ccc(Br)cc4)C(=O)NS(=O)(=O)c4ccc(Cl)c([N+](=O)[O-])c4)N(C(=O)OC(C)(C)C)C3)cc2)cc1`, for which the half-maximal inhibitory concentration (IC50) in the test with K562 worked out at 22.1 µM; in test [2], 13.8 µM; in the test with MDA-MB-231, 14.9 µM. For the same compound, the figures for the Ki (in test [3]; at Bcl-2-like protein 1) were 0.55 µM and 1.2 µM, respectively.
`Cc1ccc(-c2ccc(O[C@H]3C[C@@H](C(=O)N[C@@H](Cc4ccccc4)C(=O)NS(=O)(=O)c4ccc(C)cc4)N(C(=O)OC(C)(C)C)C3)cc2)cc1` gave a Ki in test [1] of 1.9 µM.
On the same count and under the same terms, to `CC(C)(C)OC(=O)N1C[C@@H](Oc2ccc(Br)cc2)C[C@H]1C(=O)NCC(=O)O` belongs more than 10 µM.
For `Cc1ccc(-c2ccc(O[C@H]3C[C@@H](C(=O)N[C@@H](Cc4ccccc4)C(=O)NS(=O)(=O)c4ccc(Cl)c([N+](=O)[O-])c4)N(C(=O)OC(C)(C)C)C3)cc2)cc1`, the IC50 was 22.4 µM with K562, 13.5 µM in test [2] and 15.4 µM in the test with MDA-MB-231. Further, the Ki in test [3] worked out at 4.6 µM; on Bcl-2-like protein 1, 8.7 µM.
